Experiments:
[1] = Retention time of the compound by ELSD chromatography; format: physicochemical
Summary of the method: (§1)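 Waters Acquity UPLC with ELSD, PDA and single-quadrupole ESI-MS (positive and negative modes). Fractions from automated fractionation of plant extracts were run on a BEH C18 column (2.1 × 50 mm, 1.7 μm) at 1.0 mL/min. Mobile phase was H2O with 0.1% HCOOH against CH3CN or MeOH, with a 3.0 min total run. The gradient differed by run.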

[2] = Retention time of the compound by PDA chromatography; format: physicochemical; summary of the method: as §1
[3] = Antiproliferative activity against mouse ependymoma cells harboring EPHB2 after 96 hrs by Cell-Titer Glo assay; format: functional, cell-based
Summary of the method: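 Cells seeded in neurobasal medium in 384-well plates. Compounds were pin-transferred 24 h later, and DMSO and cycloheximide controls were included on each plate. Dose-response was run as a dilution series in triplicate. After 96 h incubation, cell number was read by CellTiter-Glo luminescence. Data were log10-transformed and percent inhibition calculated, and EC50 was derived.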

| SMILES | Retention_time [1] | Retention_time [2] | EC50 [3] |
| --- | --- | --- | --- |
| COc1cc(O)c2c(c1)OC(c1ccc(O)c(O)c1)CC2=O (centres undefined) | 1.02 min | 0.98 min | – |
| COc1ccc([C@@H]2CC(=O)c3c(O)cc(O)cc3O2)cc1O [HESPERETIN] | 0.91 min | 0.87 min | – |
| COc1cc([C@@H]2c3cc4c(cc3C[C@H]3COC(=O)[C@@H]32)OCO4)cc(OC)c1OC [DESOXYPODOPHYLLOTOXIN] | 1.18 min | 1.15 min | 1.93 nM |
| COc1cc(C[C@H]2C(=O)OC[C@@H]2Cc2ccc3c(c2)OCO3)cc(OC)c1OC | 1.2 min | – | – |
| C=C1CC[C@@H]2[C@](C)(CCC[C@]2(C)C(=O)O)[C@H]1CCC(C)(O)C(O)CO (mixture of isomers) | 0.92 min | – | > 100 µg/mL |
| CC1=c2cc3c(cc2C(=O)OC1(C)C)=C(C)C(C)(C)OC3=O | 0.9 min | 0.92 min | – |
| COc1cc([C@@H]2CC(=O)c3c(O)cc(O)cc3O2)ccc1O [HOMOERIODICTYOL] | 0.89 min | 0.85 min | – |

— ChEMBL document CHEMBL3232932, “UPLC-MS-ELSD-PDA as a powerful dereplication tool to facilitate compound identification from small-molecule natural product libraries” (J Nat Prod, 2014)
